Data as given in ChEMBL document CHEMBL4152216, “Syntheses and anti-pancreatic cancer activities of rakicidin A analogues” (Eur J Med Chem, 2018).

How the values were obtained:
ASPC1 [1] = experiment: Selectivity index, ratio of IC50 against human Aspc-1 cells under normoxic condition to IC50 for human Aspc-1 cells under hypoxic condition; assay type: functional
In short: (§1)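 Hypoxic selectivity index is IC50 (normoxia)/IC50 (hypoxia). Both IC50s come from the 72 h MTT assay in the same cell line, run under normoxia (37 °C, 5% CO2) or a sealed 1% O2/5% CO2/94% N2 chamber, each the mean of three independent experiments.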

PANC-1 [2] = experiment: Increase in tumor initiating cell frequency in human PANC1 cells xenografted in BALB/c nude mouse at 0.5 uM measured after 7 days; assay type: cell-based; conditions: in vivo, 168 h
In short: (§2)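 PANC-1 cells were treated in vitro with compound (ADR at 0.5 µM) for 48 h, collected, and injected subcutaneously at limiting cell doses into 5-week-old female BALB/c nude mice. Tumor formation rate was scored after 7 days. Tumor-initiating frequency was derived by limiting-dilution analysis with Poisson statistics against vehicle.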

PANC-1 [3] = experiment: Cytotoxicity against human PANC1 cells after 72 hrs under hypoxic condition by MTT assay; assay type: functional, cell-based; conditions: PANC-1, 72 h
In short: (§3)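 PANC-1, PATU8988T and ASPC-1 cells were grown in DMEM with 10% FBS at 37 °C and 5% CO2, then seeded at 4000 cells/well. Compounds were added at various concentrations after 6 h. Normoxic plates stayed at 37 °C, 5% CO2. Hypoxic plates went into a chamber purged 10 min with 5% CO2/1% O2/94% N2, sealed, at 37 °C. After 72 h, MTT was added for 4 h, formazan dissolved in DMSO and read at 570 nm. IC50 is the mean ± SD of three independent experiments.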

[4] = biological target: T1, Aldehyde dehydrogenase, mitochondrial (Homo sapiens) (UniProt P05091); experiment: Inhibition of ALDH in human PANC1 cells assessed as aldefluor positive cells at 0.5 uM after 72 hrs by aldefluor assay (reference value: 12.5%); assay type: cell-based; set-up: scale not given: the % may be the effect or the level left
T1 sequence (whole entry): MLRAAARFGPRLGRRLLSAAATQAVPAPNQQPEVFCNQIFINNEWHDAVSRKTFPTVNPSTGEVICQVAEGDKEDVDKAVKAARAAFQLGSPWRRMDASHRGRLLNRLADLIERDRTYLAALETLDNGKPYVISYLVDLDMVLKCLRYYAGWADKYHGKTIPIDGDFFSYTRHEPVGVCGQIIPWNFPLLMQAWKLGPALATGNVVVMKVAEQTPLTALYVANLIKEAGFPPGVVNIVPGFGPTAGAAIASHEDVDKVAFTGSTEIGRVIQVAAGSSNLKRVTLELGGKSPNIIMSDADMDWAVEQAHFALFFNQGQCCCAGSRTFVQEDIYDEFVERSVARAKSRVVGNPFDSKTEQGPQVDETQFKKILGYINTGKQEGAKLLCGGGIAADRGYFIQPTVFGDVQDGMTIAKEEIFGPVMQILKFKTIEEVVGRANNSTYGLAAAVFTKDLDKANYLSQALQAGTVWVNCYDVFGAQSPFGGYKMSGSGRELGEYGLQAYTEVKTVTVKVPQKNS
In short: (§4)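 PANC-1 cells were seeded at 5×10^4 cells/well and exposed after 6 h to compound (0.2 µM; ADR 0.5 µM) for 72 h. Living cells were suspended in assay buffer and incubated with Aldefluor substrate for 60 min at 37 °C. A parallel sample received substrate plus the ALDH inhibitor DEAB as negative control. Readout was percentage of ALDH+ cells, mean ± SEM, n = 3.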

ASPC1 [5] = experiment: Cytotoxicity against human Aspc-1 cells after 72 hrs under hypoxic condition by MTT assay; assay type: functional, cell-based; conditions: ASPC1, 72 h; in short: as §3
PANC-1 [6] = experiment: Cytotoxicity against human PANC1 cells after 72 hrs under normoxic condition by MTT assay; assay type: functional, cell-based; conditions: PANC-1, 72 h; in short: as §3
PANC-1 [7] = experiment: Selectivity index, ratio of IC50 against human PANC1 cells under normoxic condition to IC50 for human PANC1 cells under hypoxic condition; assay type: functional; in short: as §1
PANC-1 [8] = experiment: Inhibition of cancer stem cell population of human PANC1 cells assessed as CD24+/CD44+/ESA+ cell population level at 0.15 uM after 48 hrs by flow cytometric analysis (reference value: 1.7%); assay type: functional; set-up: scale not given: the % may be the effect or the level left
[9] = biological target: T1, Aldehyde dehydrogenase, mitochondrial (Homo sapiens); experiment: Inhibition of ALDH in human PANC1 cells assessed as aldefluor positive cells at 0.5 uM after 72 hrs in presence of DEAB by aldefluor assay (reference value: 0.455%); assay type: cell-based; set-up: scale not given: the % may be the effect or the level left; in short: as §4
ASPC1 [10] = experiment: Cytotoxicity against human Aspc-1 cells after 72 hrs under normoxic condition by MTT assay; assay type: functional, cell-based; conditions: ASPC1, 72 h; in short: as §3
PANC-1 [11] = experiment: Antitumor activity against human PANC1 cells xenografted in zebrafsh yolk assessed as tumor growth inhibition at 66.7 uM after 2 days by fluorescence microscopy; assay type: functional
In short: (§5)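 About 300 PANC-1 cells were microinjected into the yolk of 2 dpf wild-type AB zebrafish, which were held at 35 °C to 3 dpf. Fish were then randomized to 6-well plates, 30 per well, and dosed once with compound at 0.005–50 µM. Gemcitabine 66.7 µM served as positive control and 10% aqueous castor oil as blank. After 2 days at 35 °C, 15 fish per group were imaged by fluorescence microscopy. Inhibition (%) = (1 − S(sample)/S(blank)) × 100, mean ± SEM, n = 15.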

PANC-1 [12] = experiment: Antitumor activity against human PANC1 cells xenografted in zebrafsh yolk assessed as tumor growth inhibition at 0.05 uM after 2 days by fluorescence microscopy; assay type: functional; in short: as §5
PANC-1 [13] = experiment: Antitumor activity against human PANC1 cells xenografted in zebrafsh yolk assessed as tumor growth inhibition at 50 uM after 2 days by fluorescence microscopy; assay type: functional; in short: as §5
PaTu 8988t [14] = experiment: Cytotoxicity against human PA-TU-8988T cells after 72 hrs under normoxic condition by MTT assay; assay type: functional, cell-based; in short: as §3
PaTu 8988t [15] = experiment: Cytotoxicity against human PA-TU-8988T cells after 72 hrs under hypoxic condition by MTT assay; assay type: functional, cell-based; in short: as §3
Danio rerio = experiment: Toxicity in zebrafish xenografted with human PANC1 cells at 50 uM after 2 days by fluorescence microscopy; assay type: organism-based; conditions: 48 h
PANC-1 [16] = experiment: Antitumor activity against human PANC1 cells xenografted in zebrafsh yolk assessed as tumor growth inhibition at 0.005 uM after 2 days by fluorescence microscopy; assay type: functional; in short: as §5
PANC-1 [17] = experiment: Antitumor activity against human PANC1 cells xenografted in zebrafsh yolk assessed as tumor growth inhibition at 0.5 uM after 2 days by fluorescence microscopy; assay type: functional; in short: as §5
PANC-1 [18] = experiment: Antitumor activity against human PANC1 cells xenografted in zebrafsh yolk assessed as tumor growth inhibition at 5 uM after 2 days by fluorescence microscopy; assay type: functional; in short: as §5
PaTu 8988t [19] = experiment: Selectivity index, ratio of IC50 against human PA-TU-8988T cells under normoxic condition to IC50 for human PA-TU-8988T cells under hypoxic condition; assay type: functional; in short: as §1
[20] = biological target: T1, Aldehyde dehydrogenase, mitochondrial (Homo sapiens); experiment: Inhibition of ALDH in human PANC1 cells assessed as aldefluor positive cells at 0.2 uM after 72 hrs in presence of DEAB by aldefluor assay (reference value: 0.455%); assay type: cell-based; set-up: scale not given: the % may be the effect or the level left; in short: as §4
PANC-1 [21] = experiment: Antitumor activity against human PANC1 cells xenografted in BALB/c nude mouse assessed as reduction in tumor initiating cell frequency at 0.1 to 0.25 uM measured after 7 days; assay type: functional; in short: as §2
[22] = biological target: T1, Aldehyde dehydrogenase, mitochondrial (Homo sapiens); experiment: Inhibition of ALDH in human PANC1 cells assessed as aldefluor positive cells at 0.2 uM after 72 hrs by aldefluor assay (reference value: 12.5%); assay type: cell-based; set-up: scale not given: the % may be the effect or the level left; in short: as §4
ASPC1 [23] = experiment: Potency index, ratio of […] for rakicidin A to IC50 for test compound for cytotoxicity against human Aspc-1 cells after 72 hrs under hypoxic condition by MTT assay; assay type: functional
PANC-1 [24] = experiment: Inhibition of tumorsphere formation in human PANC1 cells assessed as reduction in number of tumor spheres at 0.25 uM after 7 days; assay type: functional
In short: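 Tumorsphere formation: single-cell PANC-1 suspensions were plated in ultra-low-attachment wells at 2,000 cells/mL in Complete MammoCult medium, with compound at 0.25 µM. Tumorspheres were counted after 7 days. Three repeats, mean ± SEM.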

Structure (SMILES)	Ratio IC50 (ASPC1 [1])	IC50 (PANC-1 [3])	IC50 (ASPC1 [5])	IC50 (PANC-1 [6])	Ratio IC50 (PANC-1 [7])	Activity (PANC-1 [8])	IC50 (ASPC1 [10])	TGI (PANC-1 [12])	TGI (PANC-1 [13])	IC50 (PaTu 8988t [14])	IC50 (PaTu 8988t [15])	Activity (Danio rerio)	TGI (PANC-1 [16])	TGI (PANC-1 [17])	TGI (PANC-1 [18])	Ratio IC50 (PaTu 8988t [19])	also measured
COc1cccc2c1C(=O)c1c(O)c3c(c(O)c1C2=O)C[C@@](O)(C(=O)CO)C[C@@H]3O[C@H]1C[C@H](N)[C@H](O)[C@H](C)O1.Cl [DOXORUBICIN HYDROCHLORIDE]	0.78	1700 nM	2000 nM	480 nM	0.29	8.9%	1600 nM	–	–	–	–	–	–	–	–	–	fold change (FC) (PANC-1 [2]): 1.6; Activity [4]: 18.8%; Activity [9]: 0.964%
Nc1ccn([C@@H]2O[C@H](CO)[C@@H](O)C2(F)F)c(=O)n1 [GEMCITABINE]	–	1700 nM	–	400 nM	0.24	1.4%	–	–	–	–	–	–	–	–	–	–	TGI (PANC-1 [11]): 55%
C=C1/C=C/C(=O)N(C)CC(=O)NCC(=O)O[C@@H]([C@H](C)CCCCCCCCCCCCCC)[C@H](C)C(=O)N1	8.6	310 nM	490 nM	2480 nM	7.93	–	4170 nM	-2%	47%	2470 nM	440 nM	Non-Toxic	14%	6%	26%	5.67	–
C=C1/C=C/C(=O)N(C)CC(=O)N[C@@H](CC(=O)NC2CC2)C(=O)O[C@@H]([C@H](C)CCCCCCCCCCCCCC)[C@H](C)C(=O)N1	12.27	24 nM	22 nM	130 nM	5.25	0.5%	270 nM	10%	45%	200 nM	24 nM	Non-Toxic	15%	5%	22%	8.3	Activity [20]: 0.746%; fold change (FC) (PANC-1 [21]): 19; Activity [22]: 5.84%; Ratio IC50 (ASPC1 [23]): 4; fold change (FC) (PANC-1 [24]): 8.7
